Assay results: ChEMBL document CHEMBL4725359, “Development of Potent PfCLK3 Inhibitors Based on TCMDC-135051 as a New Class of Antimalarials” (J Med Chem, 2020)
Active and inactive are the calls of the source. The rule behind the calls is not given here.

Key:
[1] = Inhibition of recombinant full-length Plasmodium falciparum 3D7 CLK3 using ULight-labelled CFFKNIVTPRTPPPSQGK as substrate measured after 1 hr by TR-FRET assay
Procedure, shortened: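 Peptide substrate plus cold ATP with serially diluted inhibitor, 37 °C for 1 h. Stopped with 30 mM EDTA and Eu-anti-phospho antibody (3 nM), 1 h RT, read 665 nm emission. Normalised to no-kinase/no-inhibitor wells; three independent experiments in triplicate, mean ± SEM.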

[2] = Distribution coefficient, log D of the compound at pH 7.4 by HPLC method; assay type: physicochemical; conditions: octanol/water
Plasmodium falciparum [3] = assay: Antimalarial activity against chloroquine-sensitive synchronized ring stage of Plasmodium falciparum 3D7 incubated for 48 to 52 hrs by SYBR green 1 dye based assay; assay type: functional, organism-based
Plasmodium falciparum [4] = assay: Antimalarial activity against Plasmodium falciparum isolate GB0006 assessed as reduction in parasitemia at 1 to 10 times EC50 supplemented with fresh medium containing compounds every 24 hrs for 72 hrs relative to control; assay type: functional; set-up: scale not given: the % may be the effect or the level left
Procedure, shortened: (§1)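 Parasite reduction ratio setup: cryopreserved clinical isolates thawed and cultured at least one cycle (~48 h ± 2); new rings 0–3 h post-invasion taken as t = 0. […] 24 h arm: drug removed by two washes; 48 and 72 h arms: fresh drug every 24 h.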

Plasmodium falciparum [5] = assay: Antimalarial activity against Plasmodium falciparum isolate GB0021 assessed as reduction in parasitemia at 1 to 10 times EC50 supplemented with fresh medium containing compounds every 24 hrs for 72 hrs relative to control; assay type: functional; set-up: scale not given: the % may be the effect or the level left; procedure, shortened: as §1
Plasmodium falciparum [6] = assay: Antimalarial activity against Plasmodium falciparum isolate GB0048 assessed as reduction in parasitemia at 1 to 10 times EC50 supplemented with fresh medium containing compounds every 24 hrs for 72 hrs relative to control; assay type: functional; set-up: scale not given: the % may be the effect or the level left; procedure, shortened: as §1
Plasmodium falciparum [7] = assay: Antimalarial activity against Plasmodium falciparum isolate GB0071 assessed as reduction in parasitemia at 1 to 10 times EC50 supplemented with fresh medium containing compounds every 24 hrs for 72 hrs relative to control; assay type: functional; set-up: scale not given: the % may be the effect or the level left; procedure, shortened: as §1
Plasmodium falciparum [8] = assay: Antimalarial activity against Plasmodium falciparum isolate GB0087 assessed as reduction in parasitemia at 1 to 10 times EC50 supplemented with fresh medium containing compounds every 24 hrs for 72 hrs relative to control; assay type: functional; set-up: scale not given: the % may be the effect or the level left; procedure, shortened: as §1
Plasmodium falciparum [9] = assay: Antimalarial activity against Plasmodium falciparum isolate GB0020 assessed as reduction in parasitemia at 1 to 10 times EC50 measured after 24 hrs relative to control; assay type: functional; set-up: scale not given: the % may be the effect or the level left; procedure, shortened: as §1
Plasmodium falciparum [10] = assay: Antimalarial activity against Plasmodium falciparum isolate GB002 assessed as reduction in parasitemia at 1 to 10 times EC50 measured after 24 hrs relative to control; assay type: functional; set-up: scale not given: the % may be the effect or the level left; procedure, shortened: as §1
Plasmodium falciparum [11] = assay: Antimalarial activity against Plasmodium falciparum isolate GB0026 assessed as reduction in parasitemia at 1 to 10 times EC50 measured after 24 hrs relative to control; assay type: functional; set-up: scale not given: the % may be the effect or the level left; procedure, shortened: as §1
Plasmodium falciparum [12] = assay: Antimalarial activity against Plasmodium falciparum isolate GB0020 assessed as reduction in parasitemia at 10 times EC50 measured after 72 hrs; assay type: functional, organism-based; procedure, shortened: as §1
Plasmodium falciparum [13] = assay: Antimalarial activity against Plasmodium falciparum isolate GB002 assessed as reduction in parasitemia at 10 times EC50 measured after 72 hrs; assay type: functional, organism-based; procedure, shortened: as §1
Plasmodium falciparum [14] = assay: Antimalarial activity against Plasmodium falciparum isolate GB0026 assessed as reduction in parasitemia at 10 times EC50 measured after 72 hrs; assay type: functional, organism-based; procedure, shortened: as §1
Plasmodium falciparum [15] = assay: Antimalarial activity against Plasmodium falciparum isolate GB0004 assessed as reduction in parasitemia at 1 to 10 times EC50 supplemented with fresh medium containing compounds every 24 hrs for 72 hrs relative to control; assay type: functional; procedure, shortened: as §1
Plasmodium falciparum [16] = assay: Antimalarial activity against Plasmodium falciparum isolate GB0020 assessed as reduction in parasitemia at 1 to 10 times EC50 supplemented with fresh medium containing compounds every 24 hrs for 72 hrs relative to control; assay type: functional, organism-based; procedure, shortened: as §1
Plasmodium falciparum [17] = assay: Antimalarial activity against Plasmodium falciparum isolate GB002 assessed as reduction in parasitemia at 1 to 10 times EC50 supplemented with fresh medium containing compounds every 24 hrs for 72 hrs relative to control; assay type: functional, organism-based; procedure, shortened: as §1
Plasmodium falciparum [18] = assay: Antimalarial activity against Plasmodium falciparum isolate GB0026 assessed as reduction in parasitemia at 1 to 10 times EC50 supplemented with fresh medium containing compounds every 24 hrs for 72 hrs relative to control; assay type: functional, organism-based; procedure, shortened: as §1

| IC50 [1] [nM] | pIC50 [1] | logD [2] | EC50 (Plasmodium falciparum [3]; read-out: EC50) [nM] | Compound | further results |
| --- | --- | --- | --- | --- | --- |
| 9 | 8 |  |  | COc1ccc(CN2CCOCC2)cc1-c1cc2c(-c3ccc(C(=O)O)c(C(C)C)c3)ccnc2[nH]1 |  |
| 19 | 7.7 | 0.93 |  | CCN(CC)Cc1ccc(OC)c(-c2cc3c(-c4ccc(-c5nnn[nH]5)c(C(C)C)c4)ccnc3[nH]2)c1 |  |
| 29 | 7.5 | 0.85 | 457 | COc1ccc(CN(C)C)cc1-c1cc2c(-c3ccc(C(=O)O)c(C(C)C)c3)ccnc2[nH]1 |  |
| 1300 | 6 | 4.45 |  | CCN(CC)Cc1ccc(OC)c(-c2cc3c(-c4cccc(C(C)C)c4)ccnc3[nH]2)c1 |  |
| 79 | 7.1 | 2.45 | 1460 | COc1ccccc1-c1cc2c(-c3ccc(C(=O)O)c(C(C)C)c3)ccnc2[nH]1 | EC50 (Plasmodium falciparum [3]; read-out: pEC50 (converted)): 1580 nM |
| 38 | 7.4 | 2.43 | 382 | COc1ccc(CN2CCCC2)cc1-c1cc2c(-c3ccc(C(=O)O)c(C(C)C)c3)ccnc2[nH]1 |  |
| 76 | 7.1 | 0.61 | 2800 | COc1ccc(CN)cc1-c1cc2c(-c3ccc(C(=O)O)c(C(C)C)c3)ccnc2[nH]1 | EC50 (Plasmodium falciparum [3]; read-out: pEC50 (converted)): 2510 nM |
| 22 | 7.7 | 0.59 | 3530 | CCN(CC)Cc1ccc(O)c(-c2cc3c(-c4ccc(C(=O)O)c(C(C)C)c4)ccnc3[nH]2)c1 |  |
|  |  |  | 18 | CCc1nc(N)nc(N)c1-c1ccc(Cl)cc1 [PYRIMETHAMINE] | Activity (Plasmodium falciparum [4]): >=70%; Activity (Plasmodium falciparum [5]): >=70%; Activity (Plasmodium falciparum [6]): >=70%; Activity (Plasmodium falciparum [7]): >=70%; Activity (Plasmodium falciparum [8]): >=70%; Activity (Plasmodium falciparum [9]): 45%; Activity (Plasmodium falciparum [10]): 64%; Activity (Plasmodium falciparum [11]): 36%; Activity (Plasmodium falciparum [12]): inactive; Activity (Plasmodium falciparum [13]): inactive; Activity (Plasmodium falciparum [14]): inactive |
| 40 | 7.4 | 0.93 |  | CCN(CC)Cc1ccc(OC)c(-c2cc3c(-c4ccc(C(=O)O)c(C(C)C)c4)ccnc3[nH]2)c1 | Activity (Plasmodium falciparum [4]): Active; Activity (Plasmodium falciparum [15]): Active; Activity (Plasmodium falciparum [5]): Active; Activity (Plasmodium falciparum [6]): Active; Activity (Plasmodium falciparum [7]): Active; Activity (Plasmodium falciparum [8]): Active; Activity (Plasmodium falciparum [16]): Active; Activity (Plasmodium falciparum [17]): Active; Activity (Plasmodium falciparum [18]): Active |
| 17 | 7.7 | 0.74 | 3170 | CCN(CC)Cc1cccc(-c2cc3c(-c4ccc(C(=O)O)c(C(C)C)c4)ccnc3[nH]2)c1OC | EC50 (Plasmodium falciparum [3]; read-out: pEC50 (converted)): 2510 nM |
| 34 | 7.5 | 0.65 | 3270 | CCN(CC)Cc1ccc(OC)c(-c2cc3c(-c4ccc(C(=O)O)cc4)ccnc3[nH]2)c1 |  |
| 25 | 7.6 | 0.8 | 309 | CCN(CC)Cc1cccc(-c2cc3c(-c4ccc(C(=O)O)c(C(C)C)c4)ccnc3[nH]2)c1 |  |
| 1380 | 4.9 |  |  | CCN(CC)Cc1ccc(OC)c(-c2cc3c(-c4ccc(C(C)C)c(C(=O)O)c4)ccnc3[nH]2)c1 |  |
| 390 | 6.4 | 2.45 |  | CCOC(=O)c1ccc(-c2ccnc3[nH]c(-c4cc(CN(CC)CC)ccc4OC)cc23)cc1C(C)C |  |
| 24 | 7.6 | 0.66 | 1180 | CCN(CC)Cc1ccc(OC)c(-c2cc3c(-c4ccc(C(=O)O)c(C)c4)ccnc3[nH]2)c1 | EC50 (Plasmodium falciparum [3]; read-out: pEC50 (converted)): 2510 nM |
